Source: PubChem BioAssay
Records with an inconclusive call do not appear.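 How the source made its calls, unless noted: active means growth inhibition above 25% in both replicates, a cutoff set 3 SD above the mean; inconclusive means above 25% in only one replicate; inactive means the rest.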

Assays:
[1] = S. cerevisiae growth inhibition in permissive medium (OD615), pilot counter-assay for S. cerevisiae lifespan shortening project, permissive growth control (AID 705); details: OD615, 24 h, at 10 µM, hits give high values
Method in brief: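 System: S. cerevisiae with engineered DeaD lifespan system / Measured by: absorbance (optical density) at 615 nm / Read-out: reduction in yeast growth (OD615) / Times: 4 h cell pre-growth, 24 h exposure at 30 °C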

[2] = S. cerevisiae growth inhibition in restrictive medium, OD615, pilot screen, restrictive growth control, yeast lifespan reduction project (AID 706;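 active means growth inhibition above a set limit, 3 SD over mean compound inhibition, in both replicates, cut at about 43% in these data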;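 further: modified DeaD lifespan yeast strain shifted to restrictive glucose medium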); details: OD615, 48 h, at 10 µM, hits give high values
Method in brief: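 System: Engineered S. cerevisiae DeaD strain | Buffer or medium: Glucose-based CSMM-D restrictive medium | Schedule: 4 h pre-incubation, 48 h exposure at 30 °C | Technique: Optical density at 615 nm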

[3] = doxorubicin toxicity protection in MRP-1 cells – H69AR cells, CellTiter-Glo, duplicate, MRP-1 activator project, pilot screen (AID 807;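 active means viability increase at or above a cutoff of the median across tested compounds plus 3 SD, cut at about 8.5% in these data, passing the limit was not always enough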;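 further: compound pretreatment 18-22 h then 72 h combined with doxorubicin; 0% = doxorubicin alone and 100% = vehicle without doxorubicin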); details: H69AR viability with doxorubicin, CellTiter-Glo luminescence; at 10 µM; hits give high values
[4] = viability of HCT116 without oncogenic beta-catenin – human colon tumor cells, pilot screen (AID 823;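 active means cell viability at or below a set limit in both duplicate runs, the limit being the all-compound median minus 4 SD, cut at about 23% in these data, passing the limit was not always enough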;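 further: 0% = wells killed by 20 µM Hyamine and 100% = untreated DMSO cell wells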); details: HCT116 beta-catenin knockout viability, CellTiter-Glo, 60 h; at 10 µM; hits give low values
[5] = viability of PTEN-null HCT116 cells – cell-based, HCT116 clonal line, CellTiter-Glo, pilot screen (AID 824;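 active means viability at or below 27.92% in each of two runs, the all-compound median minus 4 SD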;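 further: 0% = 20 µM Hyamine control and 100% = vehicle cell control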); details: HCT116 PTEN-deleted viability, 60 h, at 10 µM, hits give low values
[6] = RAM pathway blockade in budding yeast – dse1pr::URA3 reporter, 5-FOA selection, pilot screen (AID 869;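 active means inhibition over a set limit, the all-compound mean plus 3 SD, in both replicate runs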;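 further: 0% = DMSO wells with no growth and 100% = 10 µM 1-NA-PP1 with full growth; RAM network block rescues cells from 5-FOA so hits raise OD615 growth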); details: S. cerevisiae dse1pr::URA3 5-FOA growth, OD615, 2 d; at 10 µM; hits give high values; strain carries analog-sensitive mutant Cbk1 kinase
[7] = RAM signaling pathway blockade in yeast – S. cerevisiae, Pdr1DBD-CYC8 efflux-inhibited sensitized strain, primary screen (AID 1298;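 active means RAM network inhibition above 8.4% in each of two replicates, 3 SD over the compound average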;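 further: 0% = DMSO untreated cells without growth and 100% = 10 µM 1-NA-PP1 full growth; higher means more yeast growth rescued from 5-FOA killing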); details: S. cerevisiae cbk1-as DSE1-URA3 strain, 5-FOA growth OD615, 2 d; at 50 µM; hits give high values

COc1ccc(C(=O)NCC(c2cccnc2)N2CCN(c3ccccc3)CC2)cc1OC (stereo not drawn)
inactive: growth inhibition [1] -5.73% | growth inhibition [2] 0.095% | viability increase [3] -2.1% | viability [4] 97.6% | viability [5] 93.1% | inhibition [6] 1.5% | RAM network inhibition [7] 2.74%

C(#Cc1ccc(C#CCN2CCOCC2)cc1)CN1CCOCC1
inactive: growth inhibition [1] -17.1% | growth inhibition [2] -9.67% | viability increase [3] -0.83% | viability [4] 85.8% | viability [5] 87.2% | inhibition [6] 1.15% | RAM network inhibition [7] 3.18%

c1ccc(Cn2ncc3c(N4CCCCC4)ncnc32)cc1
inactive: growth inhibition [1] -0.96% | growth inhibition [2] 8.13% | viability increase [3] -0.97% | viability [4] 96.2% | viability [5] 95.4% | inhibition [6] 0.01% | RAM network inhibition [7] 3.67%

c1ccc2c(c1)[nH]c1nc3nncn3nc12
inactive: growth inhibition [1] -7.18% | growth inhibition [2] -14.9% | viability increase [3] -1.07% | viability [4] 94% | viability [5] 93% | inhibition [6] 1.29% | RAM network inhibition [7] 7.04%

CCOC(=O)C1C(=O)Oc2ccc3ccccc3c2C1C1CCOC1=O (stereo not drawn)
inactive: growth inhibition [1] -5.13% | growth inhibition [2] -1.85% | viability increase [3] -2.53% | viability [4] 99.5% | viability [5] 97.6% | inhibition [6] 0.105% | RAM network inhibition [7] -1.08%

N#CCCN1CCN(S(=O)(=O)c2ccc(S(=O)(=O)N3CCCC3)cc2)CC1
inactive: growth inhibition [1] 0.995% | growth inhibition [2] 7.04% | viability increase [3] 1.73% | viability [4] 101% | viability [5] 104% | inhibition [6] 1.29% | RAM network inhibition [7] 8.15%

CC(=O)C1(O)C(C)CC2C3CCC4CC(O)CCC4(C)C3=CCC21C (stereo not drawn)
inactive: growth inhibition [1] -8.11% | growth inhibition [2] -5.04% | viability increase [3] -1.36% | viability [4] 97.2% | viability [5] 90.2% | inhibition [6] 0.305% | RAM network inhibition [7] 9.58%

CN(CCNC(=O)C1(O)c2ccccc2NC(=O)N1c1ccccc1)Cc1ccccc1 (stereo not drawn)
inactive: growth inhibition [1] -15.6% | growth inhibition [2] -17.7% | viability increase [3] -2.03% | viability [4] 95.8% | viability [5] 93.2% | inhibition [6] 0.43% | RAM network inhibition [7] 2.02%

O=C(NCCN1CCCCC1)c1ccc2c(c1)OCCO2
inactive: growth inhibition [1] -9.66% | growth inhibition [2] -10.3% | viability increase [3] -1.4% | viability [4] 102% | viability [5] 99% | inhibition [6] 1.86% | RAM network inhibition [7] 2.64%

Cc1nn(Cc2ccccc2)c(N)c1-c1ccccc1
inactive: growth inhibition [1] -8.39% | growth inhibition [2] -9.23% | viability increase [3] -0.57% | viability [4] 95.2% | viability [5] 87.1% | inhibition [6] 2.53% | RAM network inhibition [7] 2.53%

COc1ccc(CN2CCCCC2C(=O)Nc2ccc(OC)c(OC)c2)cc1OC (stereo not drawn)
inactive: growth inhibition [1] -10.9% | growth inhibition [2] -12.6% | viability increase [3] -1.88% | viability [4] 95.8% | viability [5] 93.3% | inhibition [6] 0.01% | RAM network inhibition [7] 0.21%

Cc1cc(Nc2c(C)cccc2C)n2nc(C)nc2n1
inactive: growth inhibition [1] -4.35% | growth inhibition [2] 7.11% | viability increase [3] -0.85% | viability [4] 104% | viability [5] 111% | inhibition [6] 2.33% | RAM network inhibition [7] 0.16%

N#CCc1ccc(NS(=O)(=O)c2ccc(N3CCCC3=O)cc2)cc1
inactive: growth inhibition [1] -10.7% | growth inhibition [2] -7.71% | viability increase [3] -0.69% | viability [4] 89.8% | viability [5] 88% | inhibition [6] 2.58% | RAM network inhibition [7] 0.32%

CC(C)(C)c1ccc(OCC(O)CS(=O)(=O)c2ccccn2)cc1 (stereo not drawn)
inactive: growth inhibition [1] -20.8% | growth inhibition [2] -19.1% | viability increase [3] -0.66% | viability [4] 97.8% | viability [5] 94.5% | inhibition [6] -0.5% | RAM network inhibition [7] 4.16%

C=C1CC2C=C(NC(C)=O)CC(C1)C2 (stereo not drawn)
inactive: growth inhibition [1] -18.7% | growth inhibition [2] -12.7% | viability increase [3] -0.27% | viability [4] 98.6% | viability [5] 95.6% | inhibition [6] 1.1% | RAM network inhibition [7] 4.47%

C=CCn1c(=N)c(C(=O)OCC)cc2c(=O)n3cc(C)ccc3nc21
inactive: growth inhibition [1] 1.62% | growth inhibition [2] 0.61% | viability increase [3] -1.79% | viability [4] 87% | viability [5] 87.4% | inhibition [6] 1.7% | RAM network inhibition [7] 3.98%

CC1(C)CC(=O)C(C=NCc2cccnc2)=C(O)C1
inactive: growth inhibition [1] -10.7% | growth inhibition [2] -17.6% | viability increase [3] 0.64% | viability [4] 92.8% | viability [5] 98.8% | inhibition [6] 0.7% | RAM network inhibition [7] 4.76%

COc1cc(Br)c(CC(=O)O)cc1OC
inactive: growth inhibition [1] -24.6% | growth inhibition [2] -13.7% | viability increase [3] -0.03% | viability [4] 98.2% | viability [5] 97.1% | inhibition [6] 2.38% | RAM network inhibition [7] 3.76%

CCc1ccc(C(=O)NCc2cccs2)s1
inactive: growth inhibition [1] -5.71% | growth inhibition [2] 4.03% | viability increase [3] 1.53% | viability [4] 104% | viability [5] 97.1% | inhibition [6] 0.715% | RAM network inhibition [7] -1.7%

C=CCn1c(NC(C)c2cc(Cl)ccc2O)nc2ccccc21 (stereo not drawn)
inactive: growth inhibition [1] -8.04% | growth inhibition [2] -0.215% | viability increase [3] -0.96% | viability [4] 68.6% | viability [5] 65.1% | inhibition [6] 0.29% | RAM network inhibition [7] -1.03%

CCC(CO)N=CC1=C(O)CC(C)(C)CC1=O (stereo not drawn)
inactive: growth inhibition [1] 3.97% | growth inhibition [2] -5.8% | viability increase [3] -0.8% | viability [4] 102% | viability [5] 98.8% | inhibition [6] -0.06% | RAM network inhibition [7] 0.21%

CN=C(NC)SC1CC(=O)N(c2ccccc2)C1=O (stereo not drawn)
inactive: growth inhibition [1] -8.98% | growth inhibition [2] -4.91% | viability increase [3] 1.47% | viability [4] 109% | viability [5] 101% | inhibition [6] 0.305% | RAM network inhibition [7] 1.02%

Cc1nnc(NC(=O)CSc2nc3c(c(=O)n2CCc2ccccc2)SC(C)C3)s1 (stereo not drawn)
inactive: growth inhibition [1] -9.82% | growth inhibition [2] -15.6% | viability increase [3] 0.33% | viability [4] 101% | viability [5] 103% | inhibition [6] 3.13% | RAM network inhibition [7] 6.06%

Cn1c(=O)c2c(SCc3cccnc3)nc(C3CC3)nc2n(C)c1=O
inactive: growth inhibition [1] 1.77% | growth inhibition [2] -1.23% | viability increase [3] 0.27% | viability [4] 94.5% | viability [5] 83.4% | inhibition [6] -0.18% | RAM network inhibition [7] -1.65%
